The record followed here is ChEMBL document CHEMBL2412990, “Synthesis and pharmacological evaluation of new N-phenylpiperazine derivatives designed as homologues of the antipsychotic lead compound LASSBio-579” (Eur J Med Chem, 2013).

Series [1] relates to Mus musculus. The series is described as follows: Toxicity in CF1 mouse assessed as effect on locomotor activity measuring number of crossings at 1 to 3 mg/kg, ip administered 30 mins prior ketamine challenge measured for 20 mins post challenge. The note with it: in vivo. More on the design: dose 1-3 mg/kg, route intraperitoneal. The format is organism-based.
Series [2] deals with Mus musculus. The series is described as follows: Toxicity in CF1 mouse assessed as reduction in locomotor activity measuring number of crossings at 10 mg/kg, ip administered 30 mins prior ketamine challenge measured for 20 mins post challenge. The format is organism-based. Set-up: dose 10 mg/kg, route intraperitoneal. As to conditions: in vivo.
In series [3] the test system is Mus musculus. The series is described as follows: Antipsychotic activity in ip dosed CF1 mouse assessed as prevention of ketamine-induced hyperlocomotion compound administered 30 mins prior ketamine challenge measured for 20 mins post challenge. The series is classed as functional, organism-based. In a few lines:
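Mice were pretreated (reference drug orally after 2 h fast; test compound i.p.) and placed in the arena centre. Ketamine 10 mg/kg s.c. was given 30 min later. A blinded observer counted total square crossings over 20 min in a dimly lit room. n = 7–8. Analysed by one-way ANOVA with Newman-Keuls post hoc test.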

For series [4], the system named is Mus musculus. The series is described as follows: Antipsychotic activity in ip dosed CF1 mouse assessed as prevention of apomorphine-induced climbing behaviour compound administered 30 mins prior apomorphine challenge measured 5 to 30 mins post challenge. The format is functional, organism-based. In a few lines: (§1)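 Adult male mice, 25–35 g, dosed i.p. at 10 ml/kg, then placed in wire-bar cages for 30 min. Apomorphine 4 mg/kg s.c. followed. Climbing was scored 0–4 for 1 min at 5, 10, 15, 20, 25 and 30 min; the climbing index is the sum of scores. n = 7–9. Analysed by one-way ANOVA with Newman-Keuls post hoc test.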

Series [5] has as its target 5-hydroxytryptamine receptor 2A (Rattus norvegicus) (UniProt P14842). The series is described as follows: Antagonist activity at 5HT2A receptor in rat brain cortical membranes assessed as inhibition of [3H]-ketanserin binding to receptor after 15 mins by competition assay in absence of GTP. The format is cell membranes. The gist of the method:
(§2)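 Rat cortical membranes, 150 µg protein, with 1 nM [3H]-ketanserin and 100 nM prazosin in 50 mM Tris-HCl pH 7.4, 37 °C, 15 min. Non-specific binding was defined with ketanserin. For the GTP shift, paired competition curves were run without and with guanylyl nucleotide (0.1 mM Gpp(NH)p or 1 mM GTP).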

For series [6] the target is unchanged. The series is described as follows: Antagonist activity at 5HT2A receptor in rat brain cortical membranes assessed as inhibition of [3H]-ketanserin binding to receptor after 15 mins by competition assay in presence of GTP. The format is cell membranes. The gist of the method:
as §2

Series [7] concerns Alpha-2 adrenergic receptor (Rattus norvegicus). The series is described as follows: Antagonist activity at alpha2 adrenoreceptor in rat brain cortical membranes assessed as inhibition of [3H]-RX821002 binding to receptor after 45 mins by competition assay in absence of GTP.
Series [8] shares this test system. The series is described as follows: Antagonist activity at alpha2 adrenoreceptor in rat brain cortical membranes assessed as inhibition of [3H]-RX821002 binding to receptor after 45 mins by competition assay in presence of GTP.
The subject of series [9] is Mus musculus. The series is described as follows: Antipsychotic activity in CF1 mouse assessed as prevention of apomorphine-induced climbing behaviour at 0.1 to 10 mg/kg, ip administered 30 mins prior apomorphine challenge measured 5 to 30 mins post challenge. The series is classed as functional, organism-based. In a few lines:
as §1

Each structure is given as a SMILES string. The source made the active and inactive calls. No cut-off for these calls is given here.

Sequence of 5-hydroxytryptamine receptor 2A (Rattus norvegicus) (P14842 whole entry): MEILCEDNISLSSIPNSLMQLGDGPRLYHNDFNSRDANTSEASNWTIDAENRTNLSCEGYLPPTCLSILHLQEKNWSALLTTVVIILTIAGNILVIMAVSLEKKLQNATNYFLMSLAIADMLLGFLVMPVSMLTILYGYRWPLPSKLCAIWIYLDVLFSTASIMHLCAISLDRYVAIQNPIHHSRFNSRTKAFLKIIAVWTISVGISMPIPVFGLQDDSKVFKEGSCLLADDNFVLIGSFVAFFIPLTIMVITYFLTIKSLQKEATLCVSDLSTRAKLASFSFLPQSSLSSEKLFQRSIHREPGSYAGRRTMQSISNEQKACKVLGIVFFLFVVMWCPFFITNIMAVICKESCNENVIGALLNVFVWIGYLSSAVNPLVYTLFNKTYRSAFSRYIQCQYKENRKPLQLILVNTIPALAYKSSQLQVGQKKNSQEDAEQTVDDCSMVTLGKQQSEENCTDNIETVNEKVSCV

On to `Clc1ccc(-n2cc(CCCCN3CCN(c4ccccc4)CC3)cn2)cc1`, for which the Activity entry with Mus musculus [1] was “Non-toxic”; in the series on Mus musculus [2] it was “Toxic”; in the series with Mus musculus [3], “Dose-dependent effect”; in the series on Mus musculus [4] it was “Dose-dependent effect”. Besides, the inhibition entry in series [5], in series [6], in series [7] and in series [8] was “Active” throughout.

On to `Clc1ccc(-n2cc(CN3CCN(c4ccccc4)CC3)cn2)cc1`, for which the result in the series with Mus musculus [9] was Active.
